{"data": "Experimental data gathered from unrelated publications", "P2RY14": "P2Y purinoceptor 14 (P2RY14, Homo sapiens, UniProt Q15391)", "IRAK4": "Interleukin-1 receptor-associated kinase 4 (IRAK4, Homo sapiens, UniProt Q9NWZ3)", "TGFBR1": "TGF-beta receptor type-1 (TGFBR1, Homo sapiens, UniProt P36897)", "note": "Each line is one published result; the experiments were not run side by side."}
{"SMILES": "O=C(O)c1cc(-c2ccc(-c3ccc(Cl)s3)cc2)c2ccc(-c3ccc(C(F)(F)F)cc3)cc2c1", "target": "P2RY14", "test": "ligand displacement in cells, flow cytometry", "IC50": "2040 nM"}
{"SMILES": "O=C(NO)c1ccc(Cn2cnc3c(Nc4cccc([N+](=O)[O-])c4)ncnc32)cc1", "target": "Histone deacetylase 3 (HDAC3, Homo sapiens, UniProt O15379)", "test": "enzyme activity, inhibitor, fluorescence", "IC50": "< 2 nM"}
{"SMILES": "CC(C)OC(=O)[C@H](Cc1c[nH]c2ccccc12)NC(=O)c1ccco1", "target": "P2RY14", "test": "cAMP, antagonist", "IC50": "21.6 nM"}
{"SMILES": "Cc1cc2c(cc1C)N[C@H](c1ccccc1)[C@@H](O)C(=O)N2", "target": "Tyrosine-protein kinase JAK3 (JAK3, Homo sapiens, UniProt P52333)", "test": "enzyme activity, inhibitor, ELISA", "IC50": "1150 nM"}
{"SMILES": "CNC(=O)c1ccccc1Nc1nc(Nc2ccc(CO)cc2)ncc1C1CC1", "target": "IRAK4", "test": "enzyme activity, inhibitor, radiometric", "IC50": "3 nM"}
{"SMILES": "Cn1ccc(-c2ccc(-c3cc(C(=O)O)cc4cc(-c5ccc(C(F)(F)F)cc5)ccc34)cc2)n1", "target": "P2RY14", "test": "ligand displacement in cells, flow cytometry", "IC50": "35.5 nM"}
{"SMILES": "C=CCC1c2ccc(OC)c(OC)c2CN2CCc3cc4c(cc3C12)OCO4 (stereo not shown)", "target": "P2X purinoceptor 7 (P2RX7, Homo sapiens, UniProt Q99572)", "test": "ion current, patch clamp", "IC50": "470 nM"}
{"SMILES": "CNC(=O)c1ccccc1Nc1nc(Nc2ccc(CC(F)F)cc2)ncc1Cl", "target": "IRAK4", "test": "enzyme activity, inhibitor, radiometric", "IC50": "74.8 nM"}
{"SMILES": "COC(=O)/C=C/c1ccc(OCCN(C)c2ccccc2)cc1", "target": "Fatty acid CoA ligase Acsl3 (ACSL3, Homo sapiens, UniProt O95573)", "test": "enzyme activity, inhibitor", "IC50": "> 50000 nM"}
{"SMILES": "CS(=O)(=NC#N)c1ccccc1Nc1nc(Nc2ccnc(CO)c2)ncc1Cl (stereo not shown)", "target": "IRAK4", "test": "enzyme activity, inhibitor, radiometric", "IC50": "28.6 nM"}
{"SMILES": "Cc1ccc(OCC(=O)N[C@@H](Cc2c[nH]c3ccccc23)C(=O)OC(C)C)cc1", "target": "Cytochrome P450 2D6 (CYP2D6, Homo sapiens, UniProt P10635)", "test": "enzyme activity, inhibitor", "test system": "human, liver microsomes", "conditions": "30 min", "IC50": "27400 nM"}
{"SMILES": "Oc1ccccc1-c1n[nH]cc1-c1ccnc2ccccc12", "target": "TGFBR1", "test": "enzyme activity, inhibitor, radiometric", "IC50": "7400 nM"}
{"SMILES": "O=C(O)c1cc(-c2ccc(-n3cc(CCOP(=O)(O)O)nn3)cc2)c2ccc(-c3ccc(C(F)(F)F)cc3)cc2c1", "target": "P2RY14", "test": "ligand displacement in cells, flow cytometry", "IC50": "1340 nM"}
{"SMILES": "CC(C)OC(=O)[C@H](Cc1c[nH]c2ccccc12)NC(=O)c1ccc2nccnc2c1", "target": "P2RY14", "test": "cAMP, antagonist", "IC50": "9.8 nM"}
{"SMILES": "OCc1ccc(Nc2ncc(Cl)c(Nc3ccccc3-c3ncc[nH]3)n2)cc1", "target": "IRAK4", "test": "enzyme activity, inhibitor, radiometric", "IC50": "84.9 nM"}
{"SMILES": "O=C(COc1ccccc1)N[C@@H](Cc1c[nH]c2ccccc12)C(=O)O", "target": "P2RY14", "test": "cAMP, antagonist", "IC50": "18.9 nM"}
{"SMILES": "CNC(=O)c1ccccc1Nc1nc(Nc2ccc(CO)nc2)ncc1Cl", "target": "IRAK4", "test": "enzyme activity, inhibitor, radiometric", "IC50": "20.8 nM"}
{"SMILES": "Nc1ncnc2c1ncn2[C@@H]1O[C@H](CSCC[C@H](N)C(=O)O)[C@@H](O)[C@H]1O", "target": "Histone-lysine N-methyltransferase, H3 lysine-36 specific (NSD1, Homo sapiens, UniProt Q96L73)", "test": "enzyme activity, inhibitor", "IC50": "6260 nM"}
{"SMILES": "C#Cc1cnc(Nc2ccc(CO)nc2)nc1Nc1ccccc1S(C)(=O)=NC#N (stereo not shown)", "target": "IRAK4", "test": "enzyme activity, inhibitor, radiometric", "IC50": "3.99 nM"}
{"SMILES": "O=C(O)c1cc(-c2ccc(-n3nncc3CCOP(=O)(O)O)cc2)c2ccc(-c3ccc(C(F)(F)F)cc3)cc2c1", "target": "P2RY14", "test": "ligand displacement in cells, flow cytometry", "IC50": "157 nM"}
{"SMILES": "COc1ccc(OCC(=O)N[C@@H](Cc2c[nH]c3ccccc23)C(=O)OC(C)C)cc1", "target": "P2RY14", "test": "cAMP, antagonist", "IC50": "15.6 nM"}
{"SMILES": "O=C(O)c1cc(-c2ccc(-c3ccncc3)cc2)c2ccc(-c3ccc(C(F)(F)F)cc3)cc2c1", "target": "P2RY14", "test": "ligand displacement in cells, flow cytometry", "IC50": "40.8 nM"}
{"SMILES": "CS(=O)(=O)c1ccccc1Nc1nc(Nc2ccnc(CO)c2)ncc1Cl", "target": "IRAK4", "test": "enzyme activity, inhibitor, radiometric", "IC50": "106 nM"}
{"SMILES": "c1c(N2CCCC2)nc(N2CCCC2)nc1N1CCNCC1", "target": "Caspase-1 (CASP1, Homo sapiens, UniProt P29466)", "test": "enzyme activity, inhibitor", "conditions": "with preincubation", "IC50": "233 nM"}
{"SMILES": "Cn1cc(-c2ccnc3ccccc23)c(-c2ccccn2)n1", "target": "TGFBR1", "test": "enzyme activity, inhibitor, radiometric", "IC50": "750 nM"}
